# In ChEMBL document CHEMBL2034860, “Cytotoxic heterocyclic triterpenoids derived from betulin and betulinic acid” (Bioorg Med Chem, 2012):
# Tested on: K562
# Experiment: Cytotoxicity against human K562 cells after 72 hrs by MTT assay
# Assay type: functional, cell-based
# Conditions: K562, 72 h
# Procedure, shortened: (§1)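 Cells seeded at 2500–30,000 per well according to cell type and pre-incubated 24 h at 37 °C, 5% CO2. Four-fold dilutions of compounds dissolved in 10% DMSO were added at time zero, in quadruplicate, then incubated 72 h. MTT was added for a further 1–4 h and formazan dissolved in 10% aq SDS (pH 5.5) overnight at 37 °C. OD was read at 540 nm. Survival was taken as % of mean control OD, and IC50 was read from dose-response curves.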
row,Structure (SMILES),IC50
1,CC(C)[C@@H]1CC[C@]2(C(=O)O)CC[C@]3(C)[C@H](CC[C@@H]4[C@@]5(C)CCC(=O)C(C)(C)[C@@H]5CC[C@]43C)[C@@H]12 [DIHYDROBETULONIC ACID],2.5 µM
2,CC(C)[C@@H]1CC[C@]2(C(=O)O)CC[C@]3(C)[C@H](CC[C@@H]4[C@@]5(C)Cc6sc(N)nc6C(C)(C)[C@@H]5CC[C@]43C)[C@@H]12,4.8 µM
3,CC(C)[C@@H]1CC[C@]2(C(=O)O)CC[C@]3(C)[C@H](CC[C@@H]4[C@@]5(C)Cc6c[nH]nc6C(C)(C)[C@@H]5CC[C@]43C)[C@@H]12,3.5 µM
4,C=C(C)[C@@H]1CC[C@]2(C(=O)O)CC[C@]3(C)[C@H](CC[C@@H]4[C@@]5(C)Cc6c[nH]nc6C(C)(C)[C@@H]5CC[C@]43C)[C@@H]12,2.6 µM

# Tested on: BJ
# Experiment: Cytotoxicity against human BJ cells after 72 hrs by MTT assay
# Assay type: cell-based
# Conditions: not given
# Procedure, shortened: as §1
row,Structure (SMILES),IC50
1,CC(C)[C@@H]1CC[C@]2(C(=O)O)CC[C@]3(C)[C@H](CC[C@@H]4[C@@]5(C)CCC(=O)C(C)(C)[C@@H]5CC[C@]43C)[C@@H]12 [DIHYDROBETULONIC ACID],22.6 µM
2,CC(C)[C@@H]1CC[C@]2(C(=O)O)CC[C@]3(C)[C@H](CC[C@@H]4[C@@]5(C)Cc6sc(N)nc6C(C)(C)[C@@H]5CC[C@]43C)[C@@H]12,24.9 µM
3,CC(C)[C@@H]1CC[C@]2(C(=O)O)CC[C@]3(C)[C@H](CC[C@@H]4[C@@]5(C)Cc6c[nH]nc6C(C)(C)[C@@H]5CC[C@]43C)[C@@H]12,22.4 µM
4,C=C(C)[C@@H]1CC[C@]2(C(=O)O)CC[C@]3(C)[C@H](CC[C@@H]4[C@@]5(C)Cc6c[nH]nc6C(C)(C)[C@@H]5CC[C@]43C)[C@@H]12,35.8 µM

# Tested on: K562
# Experiment: Cytotoxicity against human paclitaxel resistant K562 cells after 72 hrs by MTT assay
# Assay type: functional, cell-based
# Conditions: K562, 72 h
# Procedure, shortened: as §1
row,Structure (SMILES),IC50
1,CC(C)[C@@H]1CC[C@]2(C(=O)O)CC[C@]3(C)[C@H](CC[C@@H]4[C@@]5(C)CCC(=O)C(C)(C)[C@@H]5CC[C@]43C)[C@@H]12 [DIHYDROBETULONIC ACID],4 µM
2,CC(C)[C@@H]1CC[C@]2(C(=O)O)CC[C@]3(C)[C@H](CC[C@@H]4[C@@]5(C)Cc6sc(N)nc6C(C)(C)[C@@H]5CC[C@]43C)[C@@H]12,6.9 µM
3,CC(C)[C@@H]1CC[C@]2(C(=O)O)CC[C@]3(C)[C@H](CC[C@@H]4[C@@]5(C)Cc6c[nH]nc6C(C)(C)[C@@H]5CC[C@]43C)[C@@H]12,2.7 µM
4,C=C(C)[C@@H]1CC[C@]2(C(=O)O)CC[C@]3(C)[C@H](CC[C@@H]4[C@@]5(C)Cc6c[nH]nc6C(C)(C)[C@@H]5CC[C@]43C)[C@@H]12,3 µM

# Tested on: HCT-116
# Experiment: Cytotoxicity against human HCT116 cells after 72 hrs by MTT assay
# Assay type: functional, cell-based
# Conditions: HCT-116, 72 h
# Procedure, shortened: as §1
row,Structure (SMILES),IC50
1,CC(C)[C@@H]1CC[C@]2(C(=O)O)CC[C@]3(C)[C@H](CC[C@@H]4[C@@]5(C)CCC(=O)C(C)(C)[C@@H]5CC[C@]43C)[C@@H]12 [DIHYDROBETULONIC ACID],4.1 µM
2,CC(C)[C@@H]1CC[C@]2(C(=O)O)CC[C@]3(C)[C@H](CC[C@@H]4[C@@]5(C)Cc6sc(N)nc6C(C)(C)[C@@H]5CC[C@]43C)[C@@H]12,5.1 µM
3,CC(C)[C@@H]1CC[C@]2(C(=O)O)CC[C@]3(C)[C@H](CC[C@@H]4[C@@]5(C)Cc6c[nH]nc6C(C)(C)[C@@H]5CC[C@]43C)[C@@H]12,3.9 µM
4,C=C(C)[C@@H]1CC[C@]2(C(=O)O)CC[C@]3(C)[C@H](CC[C@@H]4[C@@]5(C)Cc6c[nH]nc6C(C)(C)[C@@H]5CC[C@]43C)[C@@H]12,4.5 µM

# Tested on: not listed separately
# Experiment: Solubility of the compound in water based media
# Assay type: physicochemical
# Conditions: buffer
row,solubility,Structure (SMILES)
1,Insoluble,CC(C)[C@@H]1CC[C@]2(C(=O)O)CC[C@]3(C)[C@H](CC[C@@H]4[C@@]5(C)Cc6sc(N)nc6C(C)(C)[C@@H]5CC[C@]43C)[C@@H]12
2,Insoluble,CC(C)[C@@H]1CC[C@]2(C(=O)O)CC[C@]3(C)[C@H](CC[C@@H]4[C@@]5(C)Cc6c[nH]nc6C(C)(C)[C@@H]5CC[C@]43C)[C@@H]12

row,Structure (SMILES),solubility
1,C=C(C)[C@@H]1CC[C@]2(C(=O)O)CC[C@]3(C)[C@H](CC[C@@H]4[C@@]5(C)Cc6c[nH]nc6C(C)(C)[C@@H]5CC[C@]43C)[C@@H]12,Insoluble

# Tested on: HCT-116
# Experiment: Cytotoxicity against human p53-deficient HCT116 cells after 72 hrs by MTT assay
# Assay type: functional, cell-based
# Conditions: HCT-116, 72 h
# Procedure, shortened: as §1
row,Structure (SMILES),IC50
1,CC(C)[C@@H]1CC[C@]2(C(=O)O)CC[C@]3(C)[C@H](CC[C@@H]4[C@@]5(C)CCC(=O)C(C)(C)[C@@H]5CC[C@]43C)[C@@H]12 [DIHYDROBETULONIC ACID],6.1 µM
2,CC(C)[C@@H]1CC[C@]2(C(=O)O)CC[C@]3(C)[C@H](CC[C@@H]4[C@@]5(C)Cc6sc(N)nc6C(C)(C)[C@@H]5CC[C@]43C)[C@@H]12,4.3 µM
3,CC(C)[C@@H]1CC[C@]2(C(=O)O)CC[C@]3(C)[C@H](CC[C@@H]4[C@@]5(C)Cc6c[nH]nc6C(C)(C)[C@@H]5CC[C@]43C)[C@@H]12,2.8 µM
4,C=C(C)[C@@H]1CC[C@]2(C(=O)O)CC[C@]3(C)[C@H](CC[C@@H]4[C@@]5(C)Cc6c[nH]nc6C(C)(C)[C@@H]5CC[C@]43C)[C@@H]12,3.3 µM

# Tested on: CCRF-CEM
# Experiment: Cytotoxicity against human daunorubicine resistant CEM cells after 72 hrs by MTT assay
# Assay type: functional, cell-based
# Conditions: not given
# Procedure, shortened: as §1
row,Structure (SMILES),IC50
1,CC(C)[C@@H]1CC[C@]2(C(=O)O)CC[C@]3(C)[C@H](CC[C@@H]4[C@@]5(C)CCC(=O)C(C)(C)[C@@H]5CC[C@]43C)[C@@H]12 [DIHYDROBETULONIC ACID],9.4 µM
2,CC(C)[C@@H]1CC[C@]2(C(=O)O)CC[C@]3(C)[C@H](CC[C@@H]4[C@@]5(C)Cc6sc(N)nc6C(C)(C)[C@@H]5CC[C@]43C)[C@@H]12,11.2 µM
3,CC(C)[C@@H]1CC[C@]2(C(=O)O)CC[C@]3(C)[C@H](CC[C@@H]4[C@@]5(C)Cc6c[nH]nc6C(C)(C)[C@@H]5CC[C@]43C)[C@@H]12,8.2 µM
4,C=C(C)[C@@H]1CC[C@]2(C(=O)O)CC[C@]3(C)[C@H](CC[C@@H]4[C@@]5(C)Cc6c[nH]nc6C(C)(C)[C@@H]5CC[C@]43C)[C@@H]12,10.4 µM

# Tested on: CCRF-CEM
# Experiment: Cytotoxicity against human CCRF-CEM cells after 72 hrs by MTT assay
# Assay type: functional, cell-based
# Conditions: not given
row,Structure (SMILES),IC50
1,CC(C)[C@@H]1CC[C@]2(C(=O)O)CC[C@]3(C)[C@H](CC[C@@H]4[C@@]5(C)CCC(=O)C(C)(C)[C@@H]5CC[C@]43C)[C@@H]12 [DIHYDROBETULONIC ACID],4 µM
2,CC(C)[C@@H]1CC[C@]2(C(=O)O)CC[C@]3(C)[C@H](CC[C@@H]4[C@@]5(C)Cc6sc(N)nc6C(C)(C)[C@@H]5CC[C@]43C)[C@@H]12,3 µM
3,CC(C)[C@@H]1CC[C@]2(C(=O)O)CC[C@]3(C)[C@H](CC[C@@H]4[C@@]5(C)Cc6c[nH]nc6C(C)(C)[C@@H]5CC[C@]43C)[C@@H]12,3 µM
4,C=C(C)[C@@H]1CC[C@]2(C(=O)O)CC[C@]3(C)[C@H](CC[C@@H]4[C@@]5(C)Cc6c[nH]nc6C(C)(C)[C@@H]5CC[C@]43C)[C@@H]12,3 µM

# Tested on: MRC5
# Experiment: Cytotoxicity against human MRC5 cells after 72 hrs by MTT assay
# Assay type: cell-based
# Conditions: MRC5, 72 h
# Procedure, shortened: as §1
row,Structure (SMILES),IC50
1,CC(C)[C@@H]1CC[C@]2(C(=O)O)CC[C@]3(C)[C@H](CC[C@@H]4[C@@]5(C)CCC(=O)C(C)(C)[C@@H]5CC[C@]43C)[C@@H]12 [DIHYDROBETULONIC ACID],11.7 µM
2,CC(C)[C@@H]1CC[C@]2(C(=O)O)CC[C@]3(C)[C@H](CC[C@@H]4[C@@]5(C)Cc6sc(N)nc6C(C)(C)[C@@H]5CC[C@]43C)[C@@H]12,15.7 µM
3,CC(C)[C@@H]1CC[C@]2(C(=O)O)CC[C@]3(C)[C@H](CC[C@@H]4[C@@]5(C)Cc6c[nH]nc6C(C)(C)[C@@H]5CC[C@]43C)[C@@H]12,13.4 µM
4,C=C(C)[C@@H]1CC[C@]2(C(=O)O)CC[C@]3(C)[C@H](CC[C@@H]4[C@@]5(C)Cc6c[nH]nc6C(C)(C)[C@@H]5CC[C@]43C)[C@@H]12,14.1 µM

# Tested on: A549
# Experiment: Cytotoxicity against human A549 cells after 72 hrs by MTT assay
# Assay type: functional, cell-based
# Conditions: A549, 72 h
# Procedure, shortened: as §1
row,Structure (SMILES),IC50
1,CC(C)[C@@H]1CC[C@]2(C(=O)O)CC[C@]3(C)[C@H](CC[C@@H]4[C@@]5(C)CCC(=O)C(C)(C)[C@@H]5CC[C@]43C)[C@@H]12 [DIHYDROBETULONIC ACID],5.9 µM
2,CC(C)[C@@H]1CC[C@]2(C(=O)O)CC[C@]3(C)[C@H](CC[C@@H]4[C@@]5(C)Cc6sc(N)nc6C(C)(C)[C@@H]5CC[C@]43C)[C@@H]12,7 µM
3,CC(C)[C@@H]1CC[C@]2(C(=O)O)CC[C@]3(C)[C@H](CC[C@@H]4[C@@]5(C)Cc6c[nH]nc6C(C)(C)[C@@H]5CC[C@]43C)[C@@H]12,3.6 µM
4,C=C(C)[C@@H]1CC[C@]2(C(=O)O)CC[C@]3(C)[C@H](CC[C@@H]4[C@@]5(C)Cc6c[nH]nc6C(C)(C)[C@@H]5CC[C@]43C)[C@@H]12,5.2 µM
